Test results from ChEMBL document CHEMBL4052817 (J Med Chem, 2017).
Calls of active or inactive are those of the source. No cut-off for these calls is given here.

What was measured:
[1] = target: Tryptophan 2,3-dioxygenase (Homo sapiens, UniProt P48775); experiment: Inhibition of human TDO2 using tryptophan as substrate after 22 mins by LC-MS/MS method
[2] = Drug metabolism in dog hepatocytes assessed as hydrolysis; type: ADME, cell-based, Canis lupus familiaris, Hepatocyte
[3] = Intrinsic apparent clearance in rat hepatocytes assessed per million cells; type: ADME, cell-based, Hepatocyte
Cytochrome P450 1A2 [4] = target: T1, Cytochrome P450 1A2 (Homo sapiens, UniProt P05177); experiment: Time/NADPH-dependent inhibition of CYP1A2 (unknown origin); type: ADME
T1 sequence (P05177 whole entry): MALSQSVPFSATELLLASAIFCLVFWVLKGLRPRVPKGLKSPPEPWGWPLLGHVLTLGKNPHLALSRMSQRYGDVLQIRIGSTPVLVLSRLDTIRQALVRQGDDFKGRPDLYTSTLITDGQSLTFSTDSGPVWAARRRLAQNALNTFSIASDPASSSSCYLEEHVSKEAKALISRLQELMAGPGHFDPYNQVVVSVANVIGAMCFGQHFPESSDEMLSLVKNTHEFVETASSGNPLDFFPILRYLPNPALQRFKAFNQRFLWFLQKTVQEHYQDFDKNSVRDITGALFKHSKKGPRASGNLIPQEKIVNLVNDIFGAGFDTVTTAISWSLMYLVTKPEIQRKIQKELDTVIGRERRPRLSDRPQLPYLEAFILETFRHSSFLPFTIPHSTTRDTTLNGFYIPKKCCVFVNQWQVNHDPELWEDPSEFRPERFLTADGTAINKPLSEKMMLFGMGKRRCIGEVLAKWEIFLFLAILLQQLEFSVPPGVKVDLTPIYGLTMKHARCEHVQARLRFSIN

Canis familiaris [5] = experiment: Half life in beagle dog assessed as (R)-3-(5-fluoro-1H-indol-3-yl)pyrrolidine-2,5-dione at 3 mg/kg, po; type: ADME, organism-based, Canis lupus familiaris; conditions: in vivo
Mus musculus [6] = experiment: Tmax in CD-1 mouse assessed as (R)-3-(5-fluoro-1H-indol-3-yl)pyrrolidine-2,5-dione at 3 mg/kg, po; type: ADME, organism-based; conditions: in vivo
Cytochrome P450 1A2 [7] = target: T1, Cytochrome P450 1A2; experiment: Inhibition of CYP1A2 (unknown origin); type: ADME
Rattus norvegicus [8] = experiment: Volume of distribution at steady state in Wistar-Han rat assessed as (R)-3-(5-fluoro-1H-indol-3-yl)pyrrolidine-2,5-dione at 1 mg/kg, iv by LC-MS/MS method; type: ADME, organism-based; conditions: in vivo
Canis familiaris [9] = experiment: AUC (infinity) in beagle dog assessed as (R)-3-(5-fluoro-1H-indol-3-yl)pyrrolidine-2,5-dione at 3 mg/kg, po; type: ADME, organism-based, Canis lupus familiaris; set-up: dose 3 mg/kg, route oral, time infinity; conditions: in vivo
Cytochrome P450 2D6 [10] = target: T2, Cytochrome P450 2D6 (Homo sapiens, UniProt P10635); experiment: Inhibition of CYP2D6 (unknown origin); type: ADME
T2 sequence (P10635 whole entry): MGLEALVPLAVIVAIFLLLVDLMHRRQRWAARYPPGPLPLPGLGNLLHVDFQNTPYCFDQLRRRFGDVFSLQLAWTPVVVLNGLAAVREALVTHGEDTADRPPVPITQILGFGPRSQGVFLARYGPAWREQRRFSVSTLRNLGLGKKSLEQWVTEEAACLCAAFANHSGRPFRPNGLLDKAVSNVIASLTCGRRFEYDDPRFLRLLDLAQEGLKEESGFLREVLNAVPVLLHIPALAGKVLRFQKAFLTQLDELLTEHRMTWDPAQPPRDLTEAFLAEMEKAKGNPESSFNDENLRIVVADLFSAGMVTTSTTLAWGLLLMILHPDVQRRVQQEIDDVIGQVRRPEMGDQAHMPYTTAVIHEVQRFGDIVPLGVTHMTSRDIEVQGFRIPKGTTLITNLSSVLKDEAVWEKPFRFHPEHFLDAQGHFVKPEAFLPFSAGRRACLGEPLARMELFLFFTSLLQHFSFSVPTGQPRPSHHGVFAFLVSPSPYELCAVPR

Cytochrome P450 2D6 [11] = target: T2, Cytochrome P450 2D6; experiment: Time/NADPH-dependent inhibition of CYP2D6 (unknown origin); type: ADME
Cytochrome P450 2C19 = Cytochrome P450 2C19 (Homo sapiens, UniProt P33261); experiment: Time-dependent inhibition of CYP2C19 (unknown origin); type: ADME
Sequence of Cytochrome P450 2C19 (P33261 whole entry): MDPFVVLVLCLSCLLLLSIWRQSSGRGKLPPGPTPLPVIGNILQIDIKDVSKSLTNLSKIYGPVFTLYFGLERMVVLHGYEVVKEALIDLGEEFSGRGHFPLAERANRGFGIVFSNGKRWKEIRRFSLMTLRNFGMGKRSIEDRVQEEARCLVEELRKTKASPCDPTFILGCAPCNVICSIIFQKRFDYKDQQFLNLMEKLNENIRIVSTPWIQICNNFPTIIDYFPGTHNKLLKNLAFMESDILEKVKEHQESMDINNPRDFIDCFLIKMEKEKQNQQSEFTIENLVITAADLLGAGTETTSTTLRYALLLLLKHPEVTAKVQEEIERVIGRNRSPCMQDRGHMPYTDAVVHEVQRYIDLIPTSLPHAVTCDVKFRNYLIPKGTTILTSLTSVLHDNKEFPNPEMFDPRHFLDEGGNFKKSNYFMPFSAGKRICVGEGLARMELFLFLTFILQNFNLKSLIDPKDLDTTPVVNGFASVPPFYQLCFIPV

4T1 = experiment: Antitumor activity against mouse 4T1 tumor model administered as monotherapy; type: functional
Cytochrome P450 2C9 [12] = target: T3, Cytochrome P450 2C9 (Homo sapiens, UniProt P11712); experiment: Time-dependent inhibition of CYP2C9 (unknown origin); type: ADME
T3 sequence (P11712 whole entry): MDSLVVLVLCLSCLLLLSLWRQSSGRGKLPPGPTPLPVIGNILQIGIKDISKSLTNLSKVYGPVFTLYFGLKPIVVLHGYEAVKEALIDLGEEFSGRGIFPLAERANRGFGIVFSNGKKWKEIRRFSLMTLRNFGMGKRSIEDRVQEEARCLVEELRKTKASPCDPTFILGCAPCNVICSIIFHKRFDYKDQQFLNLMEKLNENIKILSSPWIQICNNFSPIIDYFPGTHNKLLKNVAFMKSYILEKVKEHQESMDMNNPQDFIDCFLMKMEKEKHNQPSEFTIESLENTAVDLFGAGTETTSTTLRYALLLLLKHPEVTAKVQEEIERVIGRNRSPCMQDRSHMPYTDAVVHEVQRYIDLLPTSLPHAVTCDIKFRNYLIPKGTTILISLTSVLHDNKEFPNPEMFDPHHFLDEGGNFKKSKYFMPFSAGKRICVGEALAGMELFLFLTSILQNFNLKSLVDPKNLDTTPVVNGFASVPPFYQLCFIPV

Cytochrome P450 3A4 [13] = target: T4, Cytochrome P450 3A4 (Homo sapiens, UniProt P08684); experiment: Inhibition of CYP3A4 (unknown origin); type: ADME
T4 sequence (P08684 whole entry): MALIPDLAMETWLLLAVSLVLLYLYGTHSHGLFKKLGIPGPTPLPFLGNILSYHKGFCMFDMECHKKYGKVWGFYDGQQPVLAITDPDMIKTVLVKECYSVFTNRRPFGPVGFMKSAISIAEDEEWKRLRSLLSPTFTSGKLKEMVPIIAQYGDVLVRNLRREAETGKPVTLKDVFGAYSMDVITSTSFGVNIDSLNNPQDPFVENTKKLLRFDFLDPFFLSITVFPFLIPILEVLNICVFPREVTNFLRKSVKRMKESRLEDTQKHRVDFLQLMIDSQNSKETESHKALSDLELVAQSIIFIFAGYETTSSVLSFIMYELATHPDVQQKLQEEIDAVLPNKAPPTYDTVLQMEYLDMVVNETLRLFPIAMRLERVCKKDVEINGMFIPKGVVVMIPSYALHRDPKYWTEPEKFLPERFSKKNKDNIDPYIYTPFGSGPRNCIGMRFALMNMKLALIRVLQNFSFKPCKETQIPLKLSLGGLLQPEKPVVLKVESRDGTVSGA

[14] = Drug excretion in rat urine assessed as (R)-3-(5-fluoro-1H-indol-3-yl)pyrrolidine-2,5-dione; type: ADME; conditions: in vivo
Method in brief: (§1)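 Racemate dosed to rats (urine and bile collected) and to dogs (urine collected). The percentage of the dose excreted as unchanged (R)-enantiomer was measured.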

Rattus norvegicus [15] = experiment: Half life in Wistar-Han rat assessed as (R)-3-(5-fluoro-1H-indol-3-yl)pyrrolidine-2,5-dione at 1 mg/kg, iv by LC-MS/MS method; type: ADME, organism-based; conditions: in vivo
Method in brief: (§2)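 Racemate given as a single 1 mg/kg IV dose to male CD-1 mice, Wistar-Han rats or beagle dogs (n=3 per species). Plasma levels of the (R)-enantiomer measured by chiral LC-MS/MS. Mean AUCinf, CLp, Vss and t1/2 reported.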

Rattus norvegicus [16] = experiment: AUC (infinity) in Wistar-Han rat assessed as (R)-3-(5-fluoro-1H-indol-3-yl)pyrrolidine-2,5-dione at 1 mg/kg, iv by LC-MS/MS method; type: ADME, organism-based; set-up: dose 1 mg/kg, time infinity, route intravenous; conditions: in vivo; method in brief: as §2
Cytochrome P450 3A4 [17] = target: T4, Cytochrome P450 3A4; experiment: Time/NADPH-dependent inhibition of CYP3A4 (unknown origin); type: ADME
Mus musculus [18] = experiment: Volume of distribution at steady state in CD-1 mouse assessed as (R)-3-(5-fluoro-1H-indol-3-yl)pyrrolidine-2,5-dione at 1 mg/kg, iv by LC-MS/MS method; type: ADME, organism-based; conditions: in vivo
Cytochrome P450 2D6 [19] = target: T2, Cytochrome P450 2D6; experiment: Time-dependent inhibition of CYP2D6 (unknown origin); type: ADME
Cytochrome P450 2C9 [20] = target: T3, Cytochrome P450 2C9; experiment: Time/NADPH-dependent inhibition of CYP2C9 (unknown origin); type: ADME
Canis familiaris [21] = experiment: Oral bioavailability in beagle dog assessed as (R)-3-(5-fluoro-1H-indol-3-yl)pyrrolidine-2,5-dione at 3 mg/kg; type: ADME, organism-based, Canis lupus familiaris; conditions: in vivo
Cytochrome P450 2C9 [22] = target: T3, Cytochrome P450 2C9; experiment: Inhibition of CYP2C9 (unknown origin); type: ADME
[23] = target: Voltage-gated inwardly rectifying potassium channel KCNH2 (Homo sapiens, UniProt Q12809); experiment: Inhibition of human ERG up to 300 uM relative to control
Sequence of Voltage-gated inwardly rectifying potassium channel KCNH2 (Q12809 whole entry): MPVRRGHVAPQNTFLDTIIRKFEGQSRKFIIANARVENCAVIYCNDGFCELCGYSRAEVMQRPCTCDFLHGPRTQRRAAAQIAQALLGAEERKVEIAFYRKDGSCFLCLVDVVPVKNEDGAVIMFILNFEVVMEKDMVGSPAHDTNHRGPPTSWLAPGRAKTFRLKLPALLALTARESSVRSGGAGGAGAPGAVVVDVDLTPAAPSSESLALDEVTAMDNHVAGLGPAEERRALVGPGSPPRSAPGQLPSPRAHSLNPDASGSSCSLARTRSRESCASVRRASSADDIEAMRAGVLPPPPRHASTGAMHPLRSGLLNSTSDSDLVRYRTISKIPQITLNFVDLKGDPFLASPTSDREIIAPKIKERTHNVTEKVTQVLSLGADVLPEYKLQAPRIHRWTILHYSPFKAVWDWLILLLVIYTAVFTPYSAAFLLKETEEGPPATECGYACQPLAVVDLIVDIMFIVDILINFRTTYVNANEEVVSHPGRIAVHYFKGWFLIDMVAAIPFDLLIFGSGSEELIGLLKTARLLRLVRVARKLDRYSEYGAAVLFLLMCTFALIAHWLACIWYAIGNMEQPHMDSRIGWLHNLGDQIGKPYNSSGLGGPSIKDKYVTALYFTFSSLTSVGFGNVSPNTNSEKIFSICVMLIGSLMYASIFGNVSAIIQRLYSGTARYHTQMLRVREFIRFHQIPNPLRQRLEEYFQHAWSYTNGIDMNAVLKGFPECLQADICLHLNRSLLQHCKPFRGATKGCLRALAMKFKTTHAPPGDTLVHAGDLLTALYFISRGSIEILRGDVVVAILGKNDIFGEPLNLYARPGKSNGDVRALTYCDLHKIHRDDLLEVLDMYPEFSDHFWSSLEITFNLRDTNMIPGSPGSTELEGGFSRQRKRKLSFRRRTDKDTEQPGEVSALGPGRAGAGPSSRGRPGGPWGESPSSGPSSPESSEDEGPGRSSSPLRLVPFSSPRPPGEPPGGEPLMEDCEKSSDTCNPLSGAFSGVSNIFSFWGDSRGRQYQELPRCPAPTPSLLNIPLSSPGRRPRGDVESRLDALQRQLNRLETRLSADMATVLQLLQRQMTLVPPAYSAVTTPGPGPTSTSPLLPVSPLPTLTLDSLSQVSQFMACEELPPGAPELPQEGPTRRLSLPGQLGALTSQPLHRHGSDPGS

[24] = Drug metabolism in human hepatocytes assessed as oxidation; type: ADME, cell-based, Hepatocyte
Canis familiaris [25] = experiment: Volume of distribution at steady state in beagle dog assessed as (R)-3-(5-fluoro-1H-indol-3-yl)pyrrolidine-2,5-dione at 1 mg/kg, iv by LC-MS/MS method; type: ADME, organism-based, Canis lupus familiaris; conditions: in vivo
B16-F10 = experiment: Antitumor activity against mouse B16/F10 tumor model administered as monotherapy; type: functional
Mus musculus [26] = experiment: Oral bioavailability in CD-1 mouse assessed as (R)-3-(5-fluoro-1H-indol-3-yl)pyrrolidine-2,5-dione at 3 mg/kg; type: ADME, organism-based; conditions: in vivo
Hepatocyte = experiment: Induction of CYP2B6 mRNA expression in human hepatocytes at <100 uM; type: ADME, cell-based
Rattus norvegicus [27] = experiment: Tmax in Wistar-Han rat assessed as (R)-3-(5-fluoro-1H-indol-3-yl)pyrrolidine-2,5-dione at 3 mg/kg, po; type: ADME, organism-based; conditions: in vivo
Canis familiaris [28] = experiment: AUC (infinity) in beagle dog assessed as (R)-3-(5-fluoro-1H-indol-3-yl)pyrrolidine-2,5-dione at 1 mg/kg, iv by LC-MS/MS method; type: ADME, organism-based, Canis lupus familiaris; set-up: dose 1 mg/kg, route intravenous, time infinity; conditions: in vivo; method in brief: as §2
Canis familiaris [29] = experiment: Half life in beagle dog assessed as (R)-3-(5-fluoro-1H-indol-3-yl)pyrrolidine-2,5-dione at 1 mg/kg, iv by LC-MS/MS method; type: ADME, organism-based, Canis lupus familiaris; conditions: in vivo
[30] = Drug excretion in rat bile assessed as (R)-3-(5-fluoro-1H-indol-3-yl)pyrrolidine-2,5-dione; type: ADME; conditions: in vivo; method in brief: as §1
Renca = experiment: Antitumor activity against mouse Renca tumor model administered as monotherapy; type: functional
Mus musculus [31] = experiment: In vivo inhibition of human IDO-1 expressed in non-tumor-bearing mouse assessed as reduction in plasma L-kynurenine levels at >= 200 mg/kg after 1 hr relative to control; type: functional
Canis familiaris [32] = experiment: Cmax in beagle dog assessed as (R)-3-(5-fluoro-1H-indol-3-yl)pyrrolidine-2,5-dione at 3 mg/kg, po; type: ADME, organism-based, Canis lupus familiaris; set-up: dose 3 mg/kg, route oral; conditions: in vivo
[33] = Drug metabolism in mouse hepatocytes assessed as hydrolysis; type: ADME, cell-based, Hepatocyte
Cytochrome P450 1A2 [34] = target: T1, Cytochrome P450 1A2; experiment: Time-dependent inhibition of CYP1A2 (unknown origin); type: ADME

Sequence of Tryptophan 2,3-dioxygenase (P48775 whole entry): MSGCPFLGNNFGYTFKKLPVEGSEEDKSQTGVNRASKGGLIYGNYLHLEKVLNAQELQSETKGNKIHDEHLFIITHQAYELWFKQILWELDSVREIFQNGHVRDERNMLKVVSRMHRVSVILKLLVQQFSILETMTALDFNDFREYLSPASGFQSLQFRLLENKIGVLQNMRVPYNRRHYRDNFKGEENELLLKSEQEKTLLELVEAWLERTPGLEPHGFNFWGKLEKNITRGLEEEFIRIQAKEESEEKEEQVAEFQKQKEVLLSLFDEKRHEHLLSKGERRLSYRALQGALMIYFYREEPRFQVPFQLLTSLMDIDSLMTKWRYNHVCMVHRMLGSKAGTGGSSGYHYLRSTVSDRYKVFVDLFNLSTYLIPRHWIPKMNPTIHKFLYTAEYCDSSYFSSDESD

O=C1CC(c2c[nH]c3ccc(F)cc23)C(=O)N1 (centres undefined) [PF-06840003]
IC50 [1]: 140 µM | Drug metabolism [2]: Metabolite_Detected | CLH(app) [3]: 2.3 µL/min | inhibition (INH) (Cytochrome P450 1A2 [4]): Not Active | t1/2 (Canis familiaris [5]): 50.4 min | Tmax (Mus musculus [6]): 34.8 min | IC50 (Cytochrome P450 1A2 [7]): > 100 µM | Vdss (Rattus norvegicus [8]): 0.639 L/kg | AUC (Canis familiaris [9]): 237 ng·h/mL | IC50 (Cytochrome P450 2D6 [10]): > 100 µM | inhibition (INH) (Cytochrome P450 2D6 [11]): Not Active | TDI (Cytochrome P450 2C19): Not Active | Activity (4T1): Active | TDI (Cytochrome P450 2C9 [12]): Not Active | IC50 (Cytochrome P450 3A4 [13]): > 100 µM | Drug excretion [14]: < 1 %ID | t1/2 (Rattus norvegicus [15]): 133 min | AUC (Rattus norvegicus [16]): 2520 ng·h/mL | inhibition (INH) (Cytochrome P450 3A4 [17]): Not Active | Vdss (Mus musculus [18]): 0.787 L/kg | TDI (Cytochrome P450 2D6 [19]): Not Active | inhibition (INH) (Cytochrome P450 2C9 [20]): Not Active | F (Canis familiaris [21]): 18.6% | IC50 (Cytochrome P450 2C9 [22]): > 100 µM | inhibition (INH) [23]: < 50% | Drug metabolism [24]: Metabolite_Detected | Vdss (Canis familiaris [25]): 0.957 L/kg | Activity (B16-F10): Active | F (Mus musculus [26]): 59.3% | Activity (Hepatocyte): Not Active | Tmax (Rattus norvegicus [27]): 78 min | AUC (Canis familiaris [28]): 423 ng·h/mL | t1/2 (Canis familiaris [29]): 48.1 min | Drug excretion [30]: < 1 %ID | Activity (Renca): Active | inhibition (INH) (Mus musculus [31]): >=54% | Cmax (Canis familiaris [32]): 219 ng/mL | Drug metabolism [33]: Metabolite_Detected | TDI (Cytochrome P450 1A2 [34]): Not Active
